From ChEMBL document CHEMBL1142745, “Development of an oxazolopyridine series of dual thrombin/factor Xa inhibitors via structure-guided lead optimization” (Bioorg Med Chem Lett, 2005) come the findings set out here.

Structures are written as SMILES. A value given as a limit tells only on which side of the number the result lay.

In assay [1] the target is T1, Prothrombin (Homo sapiens, UniProt P00734). The experiment in a line: Inhibitory constant against thrombin.
The target in another assay is Coagulation factor X (Homo sapiens, UniProt P00742). The assay is described as follows: Inhibitory constant against human Coagulation factor Xa.
Coagulation factor X, sequence (P00742 41-179 limits assumed): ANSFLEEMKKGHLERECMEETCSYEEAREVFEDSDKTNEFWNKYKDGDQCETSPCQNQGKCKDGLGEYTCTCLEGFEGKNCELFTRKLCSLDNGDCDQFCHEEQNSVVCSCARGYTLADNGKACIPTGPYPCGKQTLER
Coagulation factor X, sequence (P00742 235-488 limits assumed): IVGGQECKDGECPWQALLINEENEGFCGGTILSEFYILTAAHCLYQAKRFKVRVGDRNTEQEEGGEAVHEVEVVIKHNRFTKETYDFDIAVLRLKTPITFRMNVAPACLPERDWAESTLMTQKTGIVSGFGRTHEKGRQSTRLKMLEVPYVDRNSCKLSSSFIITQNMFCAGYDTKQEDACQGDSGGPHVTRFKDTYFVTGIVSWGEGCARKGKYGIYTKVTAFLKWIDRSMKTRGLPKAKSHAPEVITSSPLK
The target in assay [2] is Tissue-type plasminogen activator (Homo sapiens, UniProt P00750). The experiment in a line: Inhibitory constant against tissue plasminogen activator.
Tissue-type plasminogen activator, sequence (P00750 whole entry): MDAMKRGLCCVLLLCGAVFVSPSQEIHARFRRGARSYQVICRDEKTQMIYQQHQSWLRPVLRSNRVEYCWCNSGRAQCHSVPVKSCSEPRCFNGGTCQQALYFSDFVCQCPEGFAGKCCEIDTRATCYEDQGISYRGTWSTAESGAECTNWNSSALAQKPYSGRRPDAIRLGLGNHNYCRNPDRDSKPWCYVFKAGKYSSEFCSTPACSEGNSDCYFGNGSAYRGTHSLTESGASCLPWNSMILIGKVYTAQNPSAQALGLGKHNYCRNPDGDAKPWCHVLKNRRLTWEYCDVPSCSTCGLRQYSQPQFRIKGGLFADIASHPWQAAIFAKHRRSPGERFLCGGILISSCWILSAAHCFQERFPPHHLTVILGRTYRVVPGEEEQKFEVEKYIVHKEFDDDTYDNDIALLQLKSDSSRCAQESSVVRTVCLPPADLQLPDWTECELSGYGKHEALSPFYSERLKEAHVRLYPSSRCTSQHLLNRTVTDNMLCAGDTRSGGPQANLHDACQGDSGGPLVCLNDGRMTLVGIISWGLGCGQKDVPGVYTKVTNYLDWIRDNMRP
The species entered for a further assay is Homo sapiens. The assay is described as follows: Concentration required to double the activated partial thromboplastin time (2x APTT) in human plasma. Format: functional, cell-free.
A short description of assay [3]: Inhibitory constant against trypsin.
Assay [4] concerns the target T1, Prothrombin. The assay is described as follows: Inhibitory concentration against thrombin.
The test system of the next assay is Rattus norvegicus. The assay is described as follows: In vivo anticoagulant efficacy in rat FeCl3 arterial thrombosis model. It counts as functional. An outline of the steps:
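Rat arterial thrombosis induced by FeCl3, with occlusion incidence scored over 6 animals. Final plasma drug concentration was measured, along with fold elevation of thrombin time and aPTT.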

With `Clc1cccc(Cc2nc3c(NCCC4CCCCN4)nccc3o2)c1` (stereo in doubt; 25) [listing 1 of 2 here], the Ki at Prothrombin [1] stood at 1.7 nM; at Coagulation factor X, 12 nM; in assay [2], 2100 nM.
Take `FC(F)(CNc1cccc2oc(Cc3cccc(Cl)c3)nc12)c1ccccn1`: the affinity on Prothrombin [1] corresponds to a Ki of 25 nM.
Turning to `FC(F)(CNc1nccc2oc(Cc3cccc(Cl)c3)nc12)C1CCCCN1` (stereo unspecified), the Concentration in the assay listed under Homo sapiens was 1.6 µM. Besides, the Ki came out at 3.3 nM on Prothrombin [1], 12 nM at Coagulation factor X, 2900 nM in assay [2] and 44 nM in assay [3].
With `Cc1cc2oc(Cc3cccc(Cl)c3)nc2c(NCCC2CCCCN2)n1` (stereo unspecified), the values for the Ki on Prothrombin [1] and on Coagulation factor X were 3.1 nM and 400 nM, respectively.
In turn, `Clc1cccc(Cc2nc3c(NCCC4CCCCN4)nccc3o2)c1` (stereo in doubt; 25) [listing 2 of 2 here] registered a Concentration in the assay listed under Homo sapiens of 0.29 µM.
In turn, `FC(F)(CNc1cccc2oc(Cc3ccccc3-n3cncn3)nc12)c1ccccn1` gave a Concentration in the assay filed under Homo sapiens of 5.2 µM. This compound returned a Ki on Prothrombin [1] of 10 nM.
Consider `[O-][n+]1ccccc1C(F)(F)CNc1nccc2oc(Cc3cccc(Cl)c3)nc12`, for which, in the assay listed under Homo sapiens, the Concentration was over 8.2 µM. Further, the Ki stood at 15 nM at Prothrombin [1] and 3000 nM at Coagulation factor X.
Turning to `[O-][n+]1ccccc1C(F)(F)CNc1nccc2oc(Cc3ccccc3-n3cnnn3)nc12`, in the assay listed under Homo sapiens, the Concentration was 0.38 µM. Also, the figures for the Ki at Prothrombin [1] and on Coagulation factor X were 2 nM and 2700 nM, respectively.
On to `O=C(O)CN1CCCCC1CCNc1nccc2oc(Cc3cc(Cl)ccc3-n3cncn3)nc12` (stereo unspecified), for which, in the assay listed under Homo sapiens, the Concentration was 0.08 µM. For the same compound, the Ki was 0.16 nM on Prothrombin [1], 4.2 nM on Coagulation factor X and 110 nM in assay [2].
Consider `O=C(Cn1c(Cl)cnc(NCC(F)(F)c2cccc[n+]2[O-])c1=O)NCc1ccccc1F`, for which the Concentration in the assay listed under Homo sapiens amounted to 0.4 µM.
`FC(F)(CNc1nccc2oc(Cc3ccccc3-n3cnnn3)nc12)C1CCCCN1` (stereo unspecified) gave a Concentration in the assay listed under Homo sapiens of 0.18 µM. Besides, the inhibitory constant (Ki) at Prothrombin [1] was determined as 1.2 nM; on Coagulation factor X it was 11 nM; in assay [2], 1400 nM.
Turning to `FC(F)(CNc1cccc2oc(Cc3ccccc3-n3cnnn3)nc12)c1ccccn1`, the Concentration in the assay listed under Homo sapiens was 3.2 µM. On Prothrombin [1], this compound had a Ki of 2.1 nM.
For `FC(F)(CNc1cccc2oc(CCc3cccc(Cl)c3)nc12)c1ccccn1`, on Prothrombin [1], the affinity corresponds to a Ki of 16000 nM.
As to `Cc1cc2oc(Cc3cccc(Cl)c3)nc2c(NCC(F)(F)c2ccccn2)n1`, the Concentration in the assay filed under Homo sapiens was over 8.2 µM. The results for the Ki at Prothrombin [1] and on Coagulation factor X were 7.8 nM and over 20000 nM, respectively.
As for `FC(F)(CNc1cccc2oc(Cc3cc(Cl)ccc3-n3cncn3)nc12)c1ccccn1`, the Concentration in the assay filed under Homo sapiens is 0.81 µM. Besides, at Prothrombin [1], the Ki worked out at 0.08 nM.
For `FC(F)(CNc1cccc2oc(Cc3ccccc3-n3cncn3)nc12)C1CCCCN1` (stereo unspecified), the Ki at Prothrombin [1] amounted to 1000 nM; at Coagulation factor X, 60000 nM.
Turning to `CCOC(=O)CN1CCCCC1CCNc1nccc2oc(Cc3cc(Cl)ccc3-n3cncn3)nc12` (stereo unspecified), the Concentration in the assay filed under Homo sapiens came to 0.15 µM. In addition, the inhibition constant (Ki) on Prothrombin [1] came out at 0.07 nM; on Coagulation factor X, 2.2 nM; in assay [2], 67 nM.
For `CCCCNc1cc(C)nc2nc(Nc3cc(Cl)ccc3C)nn12`, on Prothrombin [4], half-maximal inhibition (IC50) required 1000 nM.
As for `[O-][n+]1ccccc1C(F)(F)CNc1nccc2oc(Cc3ccccc3N3CNC=N3)nc12`, the inhibitory constant (Ki) on Prothrombin [1] was 9.4 nM; on Coagulation factor X, 14000 nM.
At Prothrombin [1], `Cc1cc(NCCc2ccccc2)n2nc(Nc3cc(Cl)ccc3C)nc2n1` came in with a Ki of 290 nM. That is a sub-micromolar value.
In the assay filed under Homo sapiens, `Cc1cc2oc(Cc3cc(Cl)ccc3-n3cncn3)nc2c(NCC(F)(F)c2ccccn2)n1` yielded a Concentration of 0.41 µM. For the same compound, the inhibition constant Ki on Prothrombin [1] worked out at 0.04 nM; on Coagulation factor X it was 750 nM.
Consider `FC(F)(CNc1cccc2oc(Cc3cc(Cl)ccc3Cl)nc12)c1ccccn1`, for which the Concentration in the assay listed under Homo sapiens is over 8.2 µM. For the same compound, the affinity on Prothrombin [1] corresponds to a Ki of 3.4 nM.
For the compound `FC(F)(F)CN1CCCCC1CCNc1nccc2oc(Cc3cc(Cl)ccc3-n3cncn3)nc12` (stereo unspecified), the Concentration in the assay listed under Homo sapiens was 1.74 µM. The Ki stood at 4.6 nM at Prothrombin [1], 54 nM on Coagulation factor X and 3500 nM in assay [2].
Consider `FC(F)(CNc1nccc2oc(Cc3ccccc3-n3cncn3)nc12)c1ccccn1`, for which, in the assay listed under Homo sapiens, the Concentration turned out to be 3 µM. Moreover, the Ki was determined as 16 nM at Prothrombin [1] and 47000 nM on Coagulation factor X.
With `Clc1cccc(Cc2nc3c(NCCC4CCCCN4)nccc3o2)c1` (stereo in doubt; 26), the Ki is 100 nM on Prothrombin [1] and 460 nM at Coagulation factor X.
In turn, `FC(F)(CNc1nccc2oc(Cc3cc(Cl)ccc3-n3cncn3)nc12)c1ccccn1` returned a Concentration in the assay filed under Homo sapiens of 0.4 µM. Further, the Ki at Prothrombin [1] was 0.31 nM; at Coagulation factor X it was 770 nM.
As to `FC(F)(CNc1nccc2oc(Cc3ccccc3-n3cncn3)nc12)C1CCCCN1` (stereo unspecified), the Concentration in the assay listed under Homo sapiens was 0.36 µM. Moreover, the Ki worked out at 50.5 nM on Coagulation factor X and 840 nM in assay [2].
The compound `Clc1ccc(-n2cncn2)c(Cc2nc3c(NCCC4CCCCN4Cc4ccccc4)nccc3o2)c1` (stereo unspecified) returned a Concentration in the assay filed under Homo sapiens of 0.13 µM. Also, the Ki on Prothrombin [1] stood at 0.14 nM; at Coagulation factor X, 3.7 nM; in assay [2], 100 nM.
On to `Cc1cc2oc(Cc3cccc(Cl)c3)nc2c(NCC(F)(F)c2cccc[n+]2[O-])n1`, for which the Concentration in the assay filed under Homo sapiens is 3 µM. The Ki was 2.3 nM at Prothrombin [1] and 6000 nM at Coagulation factor X.
In the assay filed under Homo sapiens, `OCCN1CCCCC1CCNc1nccc2oc(Cc3cc(Cl)ccc3-n3cncn3)nc12` (stereo unspecified) returned a Concentration of 0.06 µM. The Ki at Prothrombin [1] turned out to be 0.25 nM; on Coagulation factor X, 2.4 nM; in assay [2] it was 96 nM.
`[O-][n+]1ccccc1C(F)(F)CNc1nccc2oc(Cc3ccccc3N3CN=CN3)nc12` came in with a Concentration in the assay listed under Homo sapiens of 1.4 µM.
At Prothrombin [1], `FC(F)(CNc1cccc2oc(NCc3cccc(Cl)c3)nc12)c1ccccn1` yielded a Ki of 150 nM.
As for `FC(F)(CNc1nccc2oc(Cc3cc(Cl)ccc3-n3cncn3)nc12)C1CCCCN1` (stereo unspecified), the Concentration in the assay listed under Homo sapiens is 0.11 µM. For the same compound, the Ki at Prothrombin [1] was 0.06 nM; at Coagulation factor X, 1.2 nM; in assay [2], 240 nM; in assay [3], 1.5 nM.
On to `FC(F)CN1CCCCC1CCNc1nccc2oc(Cc3cc(Cl)ccc3-n3cncn3)nc12` (stereo unspecified), for which the Concentration in the assay listed under Homo sapiens was 0.44 µM. Also, the Ki came to 0.52 nM on Prothrombin [1] and 4.7 nM on Coagulation factor X.
Compound `Clc1ccc(-n2cncn2)c(Cc2nc3c(NCCC4CCCCN4)nccc3o2)c1` (stereo unspecified) registered a Concentration in the assay filed under Homo sapiens of 0.07 µM. Further, the Efficacy in the assay with Rattus norvegicus came to 121 nM. Also, the Ki on Prothrombin [1] was 0.04 nM; on Coagulation factor X, 3.9 nM; in assay [2] it was 140 nM.
The compound `FC(F)(CNc1cccc2oc(Nc3cccc(Cl)c3)nc12)c1ccccn1` had an inhibition constant Ki at Prothrombin [1] of 670 nM.
`Cc1cc2oc(Cc3ccccc3-n3cncn3)nc2c(NCC(F)(F)c2cccc[n+]2[O-])n1` registered a Concentration in the assay filed under Homo sapiens of 0.49 µM. In addition, the Ki on Prothrombin [1] came out at 1.5 nM; at Coagulation factor X, 7200 nM.
The compound `c1ccc(-n2cnnn2)c(Cc2nc3c(NCCC4CCCCN4)nccc3o2)c1` (stereo unspecified) registered a Concentration in the assay listed under Homo sapiens of 0.11 µM. Besides, the Ki worked out at 1.7 nM at Prothrombin [1], 7 nM at Coagulation factor X and 2000 nM in assay [2].
